Bioassay records from PubChem BioAssay.
IMP-1 inh-1 = inhibitors of Pseudomonas aeruginosa IMP-1 metallo-beta-lactamase | purified IMP-1, nitrocefin hydrolysis, epi-absorbance fluorescence | inhibition, % at 5.6 µM | 0.45% of 290,000 active | AID 1556;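 active means inhibition above the mean plus 3 SD of all compounds in the same screening run, cut at about 4.5% in these data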
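assay system = purified recombinant IMP-1 metallo-beta-lactamase enzyme | schedule = 15 min preincubation plus 25 min reaction at 25 °C | signal = Epi-absorbance fluorescence, 480 nm excitation, 530 nm emission | read-out basis = percent inhibition from optical density relative to buffer-blank wells | controls = IMP-1 with DMSO as 0%, enzyme-free DMSO as 100%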
TMEM16A act = activators or potentiators of mouse TMEM16A chloride channel; 0.3% of 340,000 active; Q8BHY3; B-score at 10 µM; HEK293 TMEM16A/YFP-H148Q/I152L, iodide quench fluorescence; active compounds read low;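 active means fluorescence-ratio B-score plate-corrected deviation score at least 3 library SD below zero, with starting fluorescence score within 5 deviations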;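 further: channel opened by trigger with iodide after compound preincubation; score built on the fluorescence ratio of max minus min over baseline; more negative score means more quench and so TMEM16A activation or potentiation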
CHT block = human CHT choline transport inhibition. B-score at 10 µM. AID 488975. Q9GZV3. CHT-expressing cells, membrane potential dye, choline response; active compounds read low. 0.86% of 310,000 active;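 active means B-score over 3 SD under the library average, and starting fluorescence ratio not unusually high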;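 further: choline stimulus applied at its EC90 after an EC20 pre-addition; B-score computed on integrated fluorescence ratio after choline addition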
VIM-2 inhibitor = blocks Pseudomonas aeruginosa VIM-2 metallo-beta-lactamase | 0.89% of 290,000 active | inhibition, % at 5.6 µM | purified VIM-2, nitrocefin hydrolysis, epi-absorbance fluorescence;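 active means inhibition above the mean of all tested compounds plus 3 SD, cutoff set per screening run, cut at about 7.5% in these data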;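 further: red hydrolysis product quenches plate fluorescence so inhibitors raise well fluorescence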
CHT PAM = allosteric activators of human choline transporter CHT | Q9GZV3 | 0.49% of 310,000 active | B-score at 10 µM | CHT-expressing cells, membrane potential dye, choline EC20; active compounds read high; LV-AA mutant CHT in HEK293 cells;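 active means initial fluorescence not abnormally high and integrated response B-score, plate-corrected, over 3 SD above library mean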
TMEM16A inh = mouse TMEM16A channel inhibition, primary screen. HEK293 TMEM16A/YFP iodide influx fluorescence, ionomycin. normalized B-score (activity score, 25-100; higher = stronger inhibition) at 10 µM. 1.2% of 310,000 active. AID 588511;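 active means ratio plate-corrected score three or more library SD toward inhibition, starting fluorescence score within five deviations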;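 further: score derived from kinetic fluorescence span divided by baseline fluorescence per well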
IMP-1 inh-2 = selectivity counter-screen for VIM-2 inhibitors: IMP-1 metallo-beta-lactamase inhibitors | inhibition, % at 5.6 µM | shares compounds with VIM-2 inhibitor | 1,300 tested, under 10 active | purified IMP-1, nitrocefin hydrolysis, epi-absorbance fluorescence; call rule not given here
VIM-2 FRET ctr = VIM-2 FRET inhibition, artifact counter-screen; shares compounds with VIM-2 inhibitor; purified VIM-2, CCF2 FRET substrate hydrolysis; inhibition, % at 5.6 µM; 23% of 1,300 active;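 active means inhibition above the mean of all tested compounds plus 3 SD, cut at about 19% in these data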
TEM-1 inh = blocks E. coli TEM-1 beta-lactamase in VIM-2 selectivity screen. 3% of 1,300 active. shares compounds with VIM-2 inhibitor. inhibition, % at 5.6 µM. Purified TEM-1, nitrocefin hydrolysis, epi-absorbance fluorescence;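 active means inhibition above that campaign's mean inhibition plus 3 SD, cut at about 0.46% in these data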
Target sequence (P62593 whole entry, looked up): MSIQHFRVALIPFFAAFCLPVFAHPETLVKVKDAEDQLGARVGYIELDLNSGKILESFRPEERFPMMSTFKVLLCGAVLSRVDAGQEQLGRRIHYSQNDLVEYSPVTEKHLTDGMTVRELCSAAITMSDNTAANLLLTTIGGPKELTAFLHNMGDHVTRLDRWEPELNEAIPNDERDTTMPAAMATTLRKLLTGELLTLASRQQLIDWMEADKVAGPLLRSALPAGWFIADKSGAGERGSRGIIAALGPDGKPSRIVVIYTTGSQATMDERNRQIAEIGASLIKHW
VIM-2 confirm 2 = confirmation of P. aeruginosa VIM-2 metallo-beta-lactamase inhibitors; shares compounds with VIM-2 inhibitor; AID 2187; 96% of 1,300 active; inhibition, % at 5.6 µM; purified VIM-2, nitrocefin hydrolysis, epi-absorbance;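 active means inhibition of the VIM-2 beta-lactamase enzyme above about 11% from the earlier first-round screen, limit read from the data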
Of the large screens only hits and unclear results are named; the others gave an inactive call (follow-up assays come after a bar, where shown). Shown are actives, neighbours in structure and some others; about 3.4% of the full set was active somewhere.

Cc1ccc(S(=O)(=O)Nc2cc(S(=O)(=O)N3CCCCC3)ccc2N2CCOCC2)cc1	none
Cc1ccc2[nH]c(C)c(/C=C/c3cc[n+](C)cc3)c2c1	VIM-2 inhibitor 16 | IMP-1 inh-2 inactive | VIM-2 FRET ctr inactive | TEM-1 inh inactive | VIM-2 confirm 2 26
COc1cc(C(=S)N2CCOCC2)ccc1OC(=O)c1ccc(Br)cc1	none
Cc1ccc(NC(=O)C2CC2c2ccccc2)c([N+](=O)[O-])c1 (stereo unspecified)	none
Cc1c(C)c2cc(Cl)c(OCC(=O)NCCCn3ccnc3)cc2oc1=O	VIM-2 inhibitor 28 | IMP-1 inh-2 inactive | VIM-2 FRET ctr inactive | TEM-1 inh inactive | VIM-2 confirm 2 38
O=C(Nc1ccc(N2CCCC2)cc1)c1ccc(Br)o1	none
CCc1cc(Cn2nc(-c3ccccc3)cc2C(=O)NCc2cccc(Br)c2)on1	none (no result: IMP-1 inh-1, CHT block, VIM-2 inhibitor, CHT PAM, TMEM16A inh)
CC1=Nc2ccc(C)cc2/C1=C/c1c(N)n2nc(CC(=O)N3CCOCC3)sc2nc1=O	VIM-2 inhibitor 12 | IMP-1 inh-2 inactive | VIM-2 FRET ctr 22 | TEM-1 inh inactive | VIM-2 confirm 2 16
Cc1c(OC(C)C(=O)NCCN2CCOCC2)ccc2c3c(c(=O)oc12)CCC3 (stereo unspecified)	VIM-2 inhibitor 19 | IMP-1 inh-2 inactive | VIM-2 FRET ctr inactive | TEM-1 inh inactive | VIM-2 confirm 2 26
CCc1cc(=O)oc2c(C)c(OCC(=O)N3CCC[C@@H]3C(=O)O)ccc12	VIM-2 inhibitor 23 | IMP-1 inh-2 inactive | VIM-2 FRET ctr 39 | TEM-1 inh inactive | VIM-2 confirm 2 29
Cc1c(OCC(=O)N2CCC[C@@H]2C(=O)O)ccc2c3c(c(=O)oc12)CCC3	VIM-2 inhibitor 36 | IMP-1 inh-2 inactive | VIM-2 FRET ctr 51 | TEM-1 inh inactive | VIM-2 confirm 2 37
O=C(CCCOc1ccccc1)NC(=S)Nc1ccccc1	none
COc1cccc(-c2coc3c(C)c4oc(=O)c(CCC(=O)O)c(C)c4cc23)c1	VIM-2 inhibitor 15, TMEM16A inh 100 | IMP-1 inh-2 inactive | VIM-2 FRET ctr inactive | TEM-1 inh inactive | VIM-2 confirm 2 22
CC(C)(C)C1=Nn2c(nnc2-c2ccco2)SC1	none
CN1CCN(C(=O)CSc2nc(-c3cccs3)cc(-c3cccs3)c2C#N)CC1	VIM-2 inhibitor 45 | IMP-1 inh-2 inactive | VIM-2 FRET ctr inactive | TEM-1 inh inactive | VIM-2 confirm 2 70
O=C(CNCc1ccccn1)N1CCc2ccccc2C1	VIM-2 inhibitor 30 | IMP-1 inh-2 inactive | VIM-2 FRET ctr inactive | TEM-1 inh inactive | VIM-2 confirm 2 50
COCC(=O)Nc1nnc(SCC(=O)NCc2cccs2)s1	VIM-2 inhibitor 22 | IMP-1 inh-2 inactive | VIM-2 FRET ctr 53 | TEM-1 inh inactive | VIM-2 confirm 2 38
Cc1cccc(/C=N/NC(=O)c2ccc(NC(=O)c3cccc(Cl)c3)cc2)n1	none
CC(=O)N1CN(CCCn2ccnc2)Cc2c1sc1c2CCCC1	VIM-2 inhibitor 26 | IMP-1 inh-2 inactive | VIM-2 FRET ctr inactive | TEM-1 inh inactive | VIM-2 confirm 2 46
CN1CCN(c2ccc(NC(=O)c3ccc(-c4ccc(Br)cc4)o3)cc2)CC1	VIM-2 inhibitor 24 | IMP-1 inh-2 inactive | VIM-2 FRET ctr inactive | TEM-1 inh inactive | VIM-2 confirm 2 34
O=C(OCC(=O)N1CCN(C(=O)c2ccco2)CC1)c1cc(-c2ccco2)nc2ccccc12	VIM-2 inhibitor 15 | IMP-1 inh-2 inactive | VIM-2 FRET ctr inactive | TEM-1 inh inactive | VIM-2 confirm 2 11
CCCc1cc(=O)oc2c3c(cc(OCC(=O)N4CCC[C@H]4C(=O)O)c12)OC(C)(C)CC3	VIM-2 inhibitor 45 | IMP-1 inh-2 inactive | VIM-2 FRET ctr 71 | TEM-1 inh inactive | VIM-2 confirm 2 50
CCOC(=O)CSc1cc(C)c(C#N)c2nc3ccccc3n12	none
O=C(O)c1cccc(NC(=S)N/N=C/c2ccccc2OCc2cccc(Br)c2)c1	VIM-2 inhibitor 74 (no result: CHT block, CHT PAM, TMEM16A inh) | IMP-1 inh-2 inactive | VIM-2 FRET ctr 65 | TEM-1 inh inactive | VIM-2 confirm 2 40
COc1cc(OC)c2c(-c3ccccc3)cc(=O)oc2c1C(CCN1CCCC(C)C1)c1ccc2c(c1)OCO2 (stereo unspecified)	none (no result: IMP-1 inh-1, VIM-2 inhibitor)
CC(=O)c1ccc(OCCCC(=O)OCC(=O)Nc2ccc3[nH]c(=O)[nH]c3c2)cc1	none (no result: IMP-1 inh-1, VIM-2 inhibitor)
O=C(Cn1cc(C(F)(F)F)ccc1=O)NC1CCCC1	none (no result: IMP-1 inh-1, CHT block, VIM-2 inhibitor, CHT PAM, TMEM16A inh)
Nc1nc(N2CCCCC2)nc2ccccc12	none
CCc1cc(=O)oc2cc(OCC(=O)NCCCn3ccnc3)c(Cl)cc12	VIM-2 inhibitor 24 | IMP-1 inh-2 inactive | VIM-2 FRET ctr inactive | TEM-1 inh inactive | VIM-2 confirm 2 35
COc1ccc(OC)c(/C=N/NC(=O)CC2C(=O)NN=C2C)c1 (stereo unspecified)	VIM-2 inhibitor 29 | IMP-1 inh-2 inactive | VIM-2 FRET ctr 63 | TEM-1 inh inactive | VIM-2 confirm 2 46
C[C@H](NC(=O)c1ncn(Cc2ccccc2)c1C(=O)N[C@@H](C)c1ccccc1)c1ccccc1	none (no result: IMP-1 inh-1, CHT block, VIM-2 inhibitor, CHT PAM, TMEM16A inh)
COc1ccc(N2CCN(C(c3cccs3)C(C)NC(=O)C(=O)N3CCCC3)CC2)cc1 (stereo unspecified)	none
Cc1c(C)c2ccc(OCC(=O)N3CCC[C@@H]3C(=O)O)c(C)c2oc1=O	VIM-2 inhibitor 41 | IMP-1 inh-2 inactive | VIM-2 FRET ctr 64 | TEM-1 inh inactive | VIM-2 confirm 2 48
Cc1c(C#N)c(=O)oc2ccc3ccccc3c12	VIM-2 inhibitor 31 | IMP-1 inh-2 inactive | VIM-2 FRET ctr inactive | TEM-1 inh inactive | VIM-2 confirm 2 11
CC(OC(=O)c1cc(=O)[nH]c2ccccc12)C(=O)Nc1ccccc1F (stereo unspecified)	none (no result: IMP-1 inh-1, VIM-2 inhibitor)
O=[N+]([O-])c1ccc(C23CC4CC(CC(O)(C4)C2)C3)cc1	VIM-2 inhibitor 15 (no result: TMEM16A act) | IMP-1 inh-2 inactive | VIM-2 FRET ctr 34 | TEM-1 inh inactive | VIM-2 confirm 2 22
CCc1c(C)nc2ncnn2c1NCCc1ccc(OC)c(OC)c1	VIM-2 inhibitor 34 | IMP-1 inh-2 inactive | VIM-2 FRET ctr inactive | TEM-1 inh inactive | VIM-2 confirm 2 55
O=C1C(Br)=Cc2cccc3cccc1c23	VIM-2 inhibitor 15 | IMP-1 inh-2 inactive | VIM-2 FRET ctr inactive | TEM-1 inh inactive | VIM-2 confirm 2 20
